# Laboratory results reported in paper PMC8027986 (Cell chemical biology, 2020).
# Key:
# recombinant PfMAGLLP = recombinant PfMAGLLP (Plasmodium falciparum, UniProt Q8IJ22); experiment: Fluorogenic substrate assay with rPfMAGLLP; assay type: biochemical; conditions: for inhibition of esterase activity of PfMAGLLP: 1 μM compound; for inhibition at 1 µM: read-out: inhibition of esterase activity of PfMAGLLP
# [1] = tested on: P. falciparum W2 parasites; experiment: P. falciparum replication assay; assay type: cell-based, Plasmodium falciparum; conditions: for effect of isopentenyl pyrophosphate (IPP) on potency: 72 h growth assays in presence and absence of IPP; for EC50: Plasmodium falciparum, W2, 72 h, read-out: EC50 parasite growth inhibition
# Method in brief: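 Synchronized ring-stage W2 parasites in human erythrocytes, at 1% parasitemia and 0.5% hematocrit, exposed to test compound for 72 h. Cultures fixed in 1% paraformaldehyde (final) for 30 min at room temperature, then stained overnight at 4°C with 50 nM YOYO-1. Infected (YOYO-1-positive) versus uninfected cells counted by flow cytometry.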
# [2] = tested on: Sal A-selected clones and parental Dd2_Polδ line; experiment: IC50 determination for Sal A-selected clones; assay type: cell-based, Plasmodium falciparum; conditions: versus parental Dd2_Polδ
# [3] = tested on: serine hydrolases in Plasmodium falciparum parasites; experiment: FP-Rho labeling competition in whole Pf parasites; assay type: cell-based; conditions: 1 μM Sal A
# Method in brief: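 P. falciparum cultures (ring/trophozoite, 13% parasitemia) treated with DMSO or test compound for 3 h at 37°C. 50 μg clarified lysate labeled with 1 μM FP-Rho for 1 h at 37°C; SDS-PAGE with in-gel fluorescence scan.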
# [4] = target: human depalmitoylase APT1 (Homo sapiens, UniProt O75608); experiment: FP-Rho labeling competition in HEK293T cells, APT1; assay type: cell-based
# [5] = tested on: Dd2 parasites overexpressing PfMAGLLP or other putative Sal A targets; experiment: Dose-response assays with parasites overexpressing putative Sal A targets; assay type: cell-based, Plasmodium falciparum
# [6] = tested on: T. gondii depalmitoylase PPT1 (TgPPT1); experiment: FP-Rho labeling competition in T. gondii parasites; assay type: cell-based, Toxoplasma gondii; conditions: WT (Δku80) and ΔPPT1 parasites
# [7] = tested on: a variety of mammalian cell lines; conditions: ref Schulze et al., 2015; cited from earlier work
# [8] = target: human depalmitoylase APT2 (Homo sapiens, UniProt O95372); experiment: FP-Rho labeling competition in HEK293T cells, APT2; assay type: cell-based
# Method in brief: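 Lysates of treated HEK293T cells, clarified at 4°C and quantified by BCA; 50 μg lysate labeled with 1 μM FP-Rho for 1 h at 37°C. Reactions quenched in reducing SDS sample buffer, resolved by SDS-PAGE, and gel fluorescence scanned (532-nm laser, 610-nm filter).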
# [9] = tested on: parasites expressing PfATP4 fused to GFP; experiment: Imaging of PfATP4-GFP parasites; assay type: cell-based, Plasmodium falciparum; conditions: 18 h treatment from 24-30 hpi; 2 μM Sal A or 6 μM Orlistat
# [10] = tested on: Pf lines expressing WT-GFP or S179T-GFP PfPARE; experiment: Sal A sensitivity of parasites expressing WT or S179T PfPARE-GFP; assay type: cell-based, Plasmodium falciparum; conditions: WT-GFP versus S179T-GFP
# Sequence of human depalmitoylase APT2 (O95372 whole entry): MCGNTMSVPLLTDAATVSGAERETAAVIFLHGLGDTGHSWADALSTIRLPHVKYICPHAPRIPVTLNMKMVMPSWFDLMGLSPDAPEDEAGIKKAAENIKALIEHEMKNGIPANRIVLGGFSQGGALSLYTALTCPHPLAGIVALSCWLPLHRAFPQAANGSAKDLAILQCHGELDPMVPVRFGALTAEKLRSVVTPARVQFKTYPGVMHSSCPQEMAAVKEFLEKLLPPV
# Sequence of human depalmitoylase APT1 (O75608 whole entry): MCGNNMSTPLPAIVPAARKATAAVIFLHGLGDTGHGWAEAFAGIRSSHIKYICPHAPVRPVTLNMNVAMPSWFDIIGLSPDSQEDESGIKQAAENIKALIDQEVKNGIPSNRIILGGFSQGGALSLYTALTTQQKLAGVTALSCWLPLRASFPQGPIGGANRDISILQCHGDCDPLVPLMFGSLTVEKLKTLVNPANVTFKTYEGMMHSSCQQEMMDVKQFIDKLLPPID
molecule,measurement,setting,value
O=C(Oc1ccc([N+](=O)[O-])cc1)N1CCC(C(O)(c2ccc3c(c2)OCO3)c2ccc3c(c2)OCO3)CC1 [JZL 184],inhibition of esterase activity of PfMAGLLP,recombinant PfMAGLLP,25%
Salinipostin alkyne [Sal alk],effect of isopentenyl pyrophosphate (IPP) on potency,[1],unaffected by IPP
same,potency against Pf parasites compared with parent natural product,"[1]; Pf parasites, Figure S1",retained full potency
O=C(OC(C(F)(F)F)C(F)(F)F)N1CCN(C(c2ccc(Cl)cc2)c2ccc(Cl)cc2)CC1 [JW651],cross-resistance of Sal A-selected clones,[2],no cross-resistance
same,EC50,[1],0.839 µM
same,decrease in potency against parasites as compared with Sal A,[1]; W2 parasites,16 fold
same,potency against recombinant PfMAGLLP relative to Sal A,recombinant PfMAGLLP,virtually identical potency as Sal A
same,inhibition at 1 µM,recombinant PfMAGLLP,> 90%
Salinipostin A [Sal A],inhibition of FP-Rho labeling of hydrolases in whole Pf parasites,[3],Several hydrolases were inhibited
same,inhibition of APT1 (FP-Rho competition),[4],inhibits the human depalmitoylases APT1 and APT2 in a dose-dependent manner
same,shift in EC50 in parasites overexpressing PF3D7_0808500 or PF3D7_0818600,[5]; exogenous overexpression,no shift in EC50
same,shift in EC50 in parasites overexpressing PfMAGLLP versus WT,[5]; exogenously transfected plasmid,no apparent shift
same,competition with FP-Rho for labeling of TgPPT1,[6],able to compete with FP-Rho for labeling of TgPPT1
same,selectivity index over a variety of mammalian cell lines,[7],"> 1,000"
same,inhibition of APT2 (FP-Rho competition),[8],inhibits the human depalmitoylases APT1 and APT2 in a dose-dependent manner
same,relative potency APT2 versus APT1,[8],increased potency against APT2 over APT1
same,plasma membrane phenotype of schizonts,[9],disorganized plasma membranes that failed to properly surround the merozoites
same,effect of isopentenyl pyrophosphate (IPP) on potency,[1],unaffected by IPP
same,sensitivity of parasites expressing WT or catalytically dead PfPARE,[10],equally sensitive
CCCCCCCCCCC[C@@H](C[C@@H]1OC(=O)[C@H]1CCCCCC)OC(=O)[C@H](CC(C)C)NC=O [Orlistat],cross-resistance of Sal A-selected clones,[2],No significant cross-resistance
same,plasma membrane phenotype of schizonts,[9],disorganized plasma membranes that failed to properly surround the merozoites
same,EC50,[1],0.28 µM
same,potency against recombinant PfMAGLLP relative to Sal A,recombinant PfMAGLLP,equipotent to Sal A
O=C(OC(C(F)(F)F)C(F)(F)F)N1CCC(C(O)(c2ccc3c(c2)OCO3)c2ccc3c(c2)OCO3)CC1 [KML29],IC50,recombinant PfMAGLLP,0.163 µM
same,inhibition at 1 µM,recombinant PfMAGLLP,> 90%
O=C(ON1C(=O)CCC1=O)N1CCN(C(c2ccc(Cl)cc2)c2ccc(Cl)cc2)CC1 [MJN110],inhibition of esterase activity of PfMAGLLP,recombinant PfMAGLLP,more than 90%
